# Experimental data published in the M2OR odorant receptor database.
# Key:
# Conditions in all cases: stereoisomer not certain
# [1] = target: T1, UniProt Q8VGX5
# T1 sequence (whole entry): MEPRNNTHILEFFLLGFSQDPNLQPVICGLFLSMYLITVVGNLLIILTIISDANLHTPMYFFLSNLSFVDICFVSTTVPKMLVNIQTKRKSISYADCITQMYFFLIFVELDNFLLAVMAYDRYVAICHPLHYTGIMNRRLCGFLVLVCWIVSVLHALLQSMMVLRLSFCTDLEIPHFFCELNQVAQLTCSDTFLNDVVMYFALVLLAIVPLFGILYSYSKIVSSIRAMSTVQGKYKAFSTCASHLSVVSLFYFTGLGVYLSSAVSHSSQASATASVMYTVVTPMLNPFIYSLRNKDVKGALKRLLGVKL
# In short: (§1)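 Each receptor–molecule pair is labelled responsive or non-responsive (inactive) according to whether the original authors judged the measured signal statistically different from baseline. The data were taken from the main text and supplementary material of published papers and checked for typos and inconsistencies. Assay methods differed by source, with transient luciferase assays in mammalian cell lines being common.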
# [2] = target: T2, UniProt Q8VGX8
# T2 sequence (whole entry): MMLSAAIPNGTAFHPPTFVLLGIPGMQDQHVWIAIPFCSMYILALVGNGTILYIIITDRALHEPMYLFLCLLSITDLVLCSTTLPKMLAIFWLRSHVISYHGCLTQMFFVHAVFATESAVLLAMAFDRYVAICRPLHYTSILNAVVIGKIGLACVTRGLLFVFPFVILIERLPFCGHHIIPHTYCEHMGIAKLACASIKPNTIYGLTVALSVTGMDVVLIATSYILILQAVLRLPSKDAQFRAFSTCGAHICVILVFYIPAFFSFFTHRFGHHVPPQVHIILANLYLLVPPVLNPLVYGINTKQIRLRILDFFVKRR
# In short: as §1
# [3] = target: T3, UniProt Q8VGY6
# T3 sequence (whole entry): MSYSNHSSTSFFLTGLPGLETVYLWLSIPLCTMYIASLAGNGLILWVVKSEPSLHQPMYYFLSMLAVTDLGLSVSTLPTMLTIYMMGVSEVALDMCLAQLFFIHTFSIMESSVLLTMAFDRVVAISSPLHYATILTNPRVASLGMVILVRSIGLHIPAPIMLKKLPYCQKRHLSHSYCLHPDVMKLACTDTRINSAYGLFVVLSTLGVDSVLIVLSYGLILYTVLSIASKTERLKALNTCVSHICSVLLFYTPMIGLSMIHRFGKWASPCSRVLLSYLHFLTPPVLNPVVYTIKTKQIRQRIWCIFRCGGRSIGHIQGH
# In short: as §1
# [4] = target: T4, UniProt Q8VGZ2
# T4 sequence (whole entry): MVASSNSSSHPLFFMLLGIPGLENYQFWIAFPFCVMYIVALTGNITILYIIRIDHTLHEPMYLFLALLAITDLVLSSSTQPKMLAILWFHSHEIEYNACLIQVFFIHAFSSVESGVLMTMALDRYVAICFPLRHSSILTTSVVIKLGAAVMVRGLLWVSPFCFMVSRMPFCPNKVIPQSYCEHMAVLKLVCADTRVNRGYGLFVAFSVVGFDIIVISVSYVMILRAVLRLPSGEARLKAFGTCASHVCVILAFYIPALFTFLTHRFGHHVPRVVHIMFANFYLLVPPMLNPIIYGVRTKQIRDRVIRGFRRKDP
# In short: as §1
# [5] = target: T5, UniProt Q8VGZ7
# T5 sequence (whole entry): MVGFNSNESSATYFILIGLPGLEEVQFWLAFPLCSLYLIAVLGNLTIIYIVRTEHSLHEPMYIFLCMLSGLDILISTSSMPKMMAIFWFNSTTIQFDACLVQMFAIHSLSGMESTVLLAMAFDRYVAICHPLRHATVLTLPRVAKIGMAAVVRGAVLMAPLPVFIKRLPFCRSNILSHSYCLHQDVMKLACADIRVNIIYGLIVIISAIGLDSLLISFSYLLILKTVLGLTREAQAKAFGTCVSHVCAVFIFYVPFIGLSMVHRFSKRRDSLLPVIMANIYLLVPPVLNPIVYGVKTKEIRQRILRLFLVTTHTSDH
# In short: as §1
# [6] = target: T6, UniProt Q8VH10
# T6 sequence (whole entry): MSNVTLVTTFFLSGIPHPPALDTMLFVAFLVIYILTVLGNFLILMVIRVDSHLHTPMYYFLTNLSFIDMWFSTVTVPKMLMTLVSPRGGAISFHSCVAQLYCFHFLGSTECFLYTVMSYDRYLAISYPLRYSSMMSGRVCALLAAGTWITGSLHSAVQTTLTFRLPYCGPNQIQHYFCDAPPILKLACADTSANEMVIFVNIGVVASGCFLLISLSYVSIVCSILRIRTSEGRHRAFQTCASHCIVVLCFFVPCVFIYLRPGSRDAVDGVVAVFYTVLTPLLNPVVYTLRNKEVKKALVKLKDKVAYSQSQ
# In short: as §1
# [7] = target: T7, UniProt Q8VH20
# T7 sequence (whole entry): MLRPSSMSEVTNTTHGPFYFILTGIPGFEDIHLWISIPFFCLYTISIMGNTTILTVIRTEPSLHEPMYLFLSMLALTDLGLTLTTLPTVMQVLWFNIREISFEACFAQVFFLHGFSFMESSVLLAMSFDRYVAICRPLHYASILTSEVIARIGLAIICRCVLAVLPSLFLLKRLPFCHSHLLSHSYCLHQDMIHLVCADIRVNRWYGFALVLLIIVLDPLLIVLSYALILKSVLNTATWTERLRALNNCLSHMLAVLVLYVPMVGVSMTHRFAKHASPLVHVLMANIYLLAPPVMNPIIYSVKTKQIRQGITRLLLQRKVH
# In short: as §1
# [8] = target: T8, UniProt Q8VGX3
# T8 sequence (whole entry): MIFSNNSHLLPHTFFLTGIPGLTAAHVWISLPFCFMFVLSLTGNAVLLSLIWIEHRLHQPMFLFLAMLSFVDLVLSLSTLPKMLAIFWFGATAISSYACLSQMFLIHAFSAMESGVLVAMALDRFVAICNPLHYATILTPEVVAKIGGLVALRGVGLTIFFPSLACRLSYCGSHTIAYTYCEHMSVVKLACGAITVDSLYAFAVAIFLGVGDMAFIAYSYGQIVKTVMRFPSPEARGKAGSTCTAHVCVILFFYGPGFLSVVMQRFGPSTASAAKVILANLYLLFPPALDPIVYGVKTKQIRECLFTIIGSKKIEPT
# In short: as §1
# [9] = target: T9, UniProt Q8VH16
# T9 sequence (whole entry): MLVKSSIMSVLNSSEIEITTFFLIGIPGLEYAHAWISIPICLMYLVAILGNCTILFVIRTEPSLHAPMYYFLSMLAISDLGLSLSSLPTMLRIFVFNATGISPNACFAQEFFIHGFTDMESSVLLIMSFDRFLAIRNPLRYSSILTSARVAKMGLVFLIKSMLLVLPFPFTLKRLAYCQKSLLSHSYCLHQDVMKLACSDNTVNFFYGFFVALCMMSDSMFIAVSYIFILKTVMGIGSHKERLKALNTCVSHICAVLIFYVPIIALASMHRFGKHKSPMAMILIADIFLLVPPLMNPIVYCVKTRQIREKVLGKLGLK
# In short: as §1
# [10] = target: UniProt Q8VH18
# In short: as §1
# 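Also: active if original authors judged signal statistically different from baseline.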
# Sequence of UniProt Q8VH18 (Q8VH18 as listed by the source): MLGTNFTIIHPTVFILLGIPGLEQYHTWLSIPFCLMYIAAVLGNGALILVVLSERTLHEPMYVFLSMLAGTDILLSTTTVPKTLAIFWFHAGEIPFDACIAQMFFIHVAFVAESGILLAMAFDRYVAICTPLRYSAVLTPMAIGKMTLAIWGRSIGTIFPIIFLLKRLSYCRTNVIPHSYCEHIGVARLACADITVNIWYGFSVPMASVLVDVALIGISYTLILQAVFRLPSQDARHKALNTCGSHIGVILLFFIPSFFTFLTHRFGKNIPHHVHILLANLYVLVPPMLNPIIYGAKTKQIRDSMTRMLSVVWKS
SMILES,odorant receptor agonist call [1],odorant receptor agonist call [2],odorant receptor agonist call [3],odorant receptor agonist call [4],odorant receptor agonist call [5],odorant receptor agonist call [6],odorant receptor agonist call [7],odorant receptor agonist call [8],odorant receptor agonist call [9],odorant receptor agonist call [10]
CCC1CCC(=O)O1 (stereo unspecified),inactive,inactive,inactive,inactive,inactive,inactive,inactive,–,–,–
C=CCOC(=O)Cc1ccccc1,active,inactive,inactive,inactive,inactive,active,inactive,inactive,inactive,–
COc1ccc(C=O)cc1,inactive,–,–,inactive,inactive,–,inactive,inactive,inactive,–
C=CCc1ccccc1,inactive,inactive,inactive,inactive,inactive,inactive,inactive,–,–,–
CCCCC(Br)C(=O)O (stereo unspecified),inactive,–,–,inactive,inactive,–,active,inactive,inactive,–
CSSC,inactive,–,–,inactive,inactive,–,inactive,inactive,inactive,–
O=C(O)CCCCCCCBr,–,active,–,–,–,–,–,–,–,active
Oc1ccccc1Br,inactive,–,–,inactive,inactive,–,inactive,inactive,inactive,–
O=Cc1ccc2c(c1)OCO2,active,–,–,inactive,inactive,–,inactive,inactive,inactive,–
O=CC=Cc1ccccc1,inactive,–,–,inactive,inactive,–,inactive,inactive,inactive,–
O=c1cc(O)c2ccccc2o1,inactive,inactive,inactive,inactive,inactive,inactive,inactive,inactive,inactive,–
O=Cc1ccccc1,inactive,–,–,inactive,inactive,–,inactive,inactive,inactive,–
OCc1ccc2c(c1)OCO2,inactive,–,–,inactive,inactive,–,inactive,inactive,inactive,–
Cc1ccc(OC(=O)Cc2ccccc2)cc1,inactive,–,–,inactive,inactive,–,active,inactive,inactive,–
C=C(C)C1CC=C(C=O)CC1 (stereo unspecified),inactive,–,–,inactive,inactive,–,inactive,inactive,inactive,–
CC(C=O)Cc1ccc2c(c1)OCO2 (stereo unspecified),active,–,–,inactive,inactive,–,inactive,inactive,inactive,–
CCCCCCC(Br)C(=O)O (stereo unspecified),inactive,–,–,inactive,inactive,–,active,inactive,inactive,–
